Results of several laboratories.
Each line is one published result; the experiments were not run side by side.
Cell line: HepG2
Read-out: cell growth or viability

| Structure (SMILES) | method | tested at | time | quantity | value |
| --- | --- | --- | --- | --- | --- |
| CCCCCCn1c(-c2cccc(Cl)c2)n[nH]c1=S | resazurin | 1 µM | 24 h | viability | 87% |
| COC1=CC(c2cccn2C)=NC1=Cc1ccc(CCCCCCCCCC(C)O)[nH]1 (stereo not drawn) |  |  |  | IC50 | > 100 µM |
| C/C=C(/C)C(=O)O[C@@H]1[C@H](OC(C)=O)c2c(ccc3ccc(=O)oc23)OC1(C)C | WST-1 |  |  | IC50 | 50.9 µM |
| COc1ccc2c(c1)c1c(n2CO)CN2CCc3cc(OC)c(OCc4ccc(F)cc4)cc3C2C1 (stereo not drawn) |  | 20 µM | 24 h | viability | 104% |
| COc1cc2[nH]c(C)c(-c3ccc(Oc4ccc(C(F)(F)F)cc4)cc3)c(=O)c2cc1Cl | resazurin |  |  | IC50 | > 10 µM |
| COc1ccc2cc3[n+](cc2c1OC)CCc1cc2c(cc1-3)OCO2 |  | 10 µM | 24 h | viability | 102% |
| CC1=C(C)C(c2ccc[nH]2)=NC1=Cc1ccc(CCCCCCCCCC(C)O)[nH]1 (stereo not drawn) |  |  |  | IC50 | 9.38 µM |
| COc1cc2[nH]c(C)c(-c3ccc(Oc4ccc(OC(F)(F)F)c(F)c4)cc3)c(=O)c2cc1Cl | resazurin |  |  | IC50 | > 10 µM |
| CCCCCCCCCCCCCCCCOP(=O)([O-])OCC[N+](C)(C)C | MTS |  | 24 h | CC50 | > 20 µM |
| COc1ccc(CCN2CCC(Nc3nc4ccccc4n3Cc3ccc(F)cc3)CC2)cc1 | resazurin | 1 µM | 24 h | viability | 113% |
| COc1ccc2c(c1)c1c(n2CO)CN2CCc3cc(OCc4ccccc4)c(OC)cc3C2C1 (stereo not drawn) |  | 10 µM | 24 h | viability | 111% |
| COC1=CC(c2ccc[nH]2)=NC1=Cc1ccc(CCCCCCCCCCCCO)[nH]1 |  |  |  | IC50 | 6.18 µM |
| COc1ccc2c(c1)c1c(n2CO)CN2CCc3cc(OC)c(OCC(F)(F)F)cc3C2C1 (stereo not drawn) |  | 10 µM | 24 h | viability | 96.6% |
| COc1cccc2c1C(=O)c1c(O)c3c(c(O)c1C2=O)C[C@@](O)(C(=O)CO)C[C@@H]3O[C@H]1C[C@H](N)[C@H](O)[C@H](C)O1 | MTT | 25 µM | 48 h | viability | 31.4% |
| CC(=O)OC1c2c(ccc3ccc(=O)oc23)OC(C)(C)C1OC(=O)C(C)(O)C(C)O (stereo not drawn) | WST-1 |  |  | IC50 | 24.4 µM |
| CNc1cccc2cc(C(=O)NCc3ccc(C(=O)O)cc3)c(=O)[nH]c12 | CCK-8 | 50 µM | 48 h | cell death | 18% |
| COc1cc2[nH]c(C)c(-c3ccc(Oc4ccc(F)c(OC(F)(F)F)c4)cc3)c(=O)c2cc1Cl | resazurin |  |  | IC50 | > 10 µM |
| CNc1cccc2cc(C(=O)NCCc3cccc(C(=O)O)c3)c(=O)[nH]c12 | CCK-8 | 10 µM | 48 h | cell death | 5.9% |
| CC(C)(C)CC(C)(C)Nc1c(-c2ccccc2)nc2ncccn12 | MTT | 25 µM | 48 h | viability | 67.4% |
| Cc1[nH]c2ccccc2c(=O)c1-c1ccc(Oc2ccc(OC(F)(F)F)cc2)nc1 | resazurin |  |  | IC50 | > 10 µM |
| COC1=CC(c2ccc[nH]2)=NC1=Cc1ccc(CCCCCCCCCCO)[nH]1 |  |  |  | IC50 | 11.4 µM |
| Cc1[nH]c2ccc(F)cc2c(=O)c1-c1ccc(Oc2ccc(OC(F)(F)F)cc2)nc1 | resazurin |  |  | IC50 | > 10 µM |
| COc1cc2c(cc1OCc1ccccc1F)C1Cc3c(n(CO)c4ccccc34)CN1CC2 (stereo not drawn) |  | 10 µM | 24 h | viability | 109% |
| CC(=O)O[C@@H]1c2c(ccc3ccc(=O)oc23)OC(C)(C)[C@@H]1OC(=O)C1(C)OC1C (stereo partly drawn) | WST-1 |  |  | IC50 | 20.7 µM |
